Experimental data published in the array DNA melting data of Ke et al. (doi:10.1101/2024.01.08.574731).

How the values were obtained:
[1] = folding enthalpy; higher = less favourable; fluorescence melt of hairpins on a sequencing array, two-state fit; conditions: sodium 0.088 M
How it was run: (§1)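 Hairpins were imaged by Cy3 fluorescence on a sequenced MiSeq flow cell with annealed Cy3 and quencher oligos, in 50 mM Na-HEPES pH 8.0, 25 mM NaCl, in 2.5 °C steps up to 60 °C. Bootstrapped two-state fits of normalised signals gave melting temperature and folding enthalpy. Four replicates were combined by inverse variance, and fitted temperatures were raised by 9.35 °C to match UV melts.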

[2] = melting temperature; fluorescence melt of hairpins on a sequencing array, two-state fit, raised by 9.35 °C to match UV melts; conditions: sodium 0.088 M
How it was run: as §1

Row | Sequence | folding enthalpy [1] [kcal/mol] | Tm [2] [°C]
1 | GCGAGTTTCGC ((((...)))) | -17.3 | 51
2 | GCTACCGGAAACGGTAAC (.(((((....))))).) | -12.9 | 37.2
3 | GCTCGCACGAAAGTGAGC (((..(((....)))))) | -21.2 | 49.6
